For test [1], the system named is KB. Nature of the test: In vitro cytotoxic activity against human KB-VIN10 cell line overexpressing P-gp 170/MDR. The test is classed as functional, cell-based. The method in brief: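 Vincristine-selected P-gp170/MDR-overexpressing KB line, maintained with 10 nM vincristine, then grown drug-free for 3 days before use. Log-phase cells seeded at 5000 cells/mL/well, exposed 72 h to various drug concentrations; methylene blue dye readout, IC50 (50% growth inhibition versus control) taken graphically. Mean and SD, at least three independent experiments.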

In the next test the test system is TSGH. The test is described as follows: In vitro cytotoxic activity against human TSGH cell line of stomach carcinoma. The test is classed as functional, cell-based. In a few lines: (§1)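 Cells kept in RPMI-1640 with 5% fetal bovine serum; log-phase cells seeded at 5000 cells/mL/well, exposed to various drug concentrations for 72 h. Growth read by methylene blue dye assay; IC50 (50% growth inhibition versus control) derived graphically. Mean and SD of at least three independent experiments.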

Another test deals with HT-29. The test is described as follows: In vitro cytotoxic activity against human HT-29 cell line of colorectal carcinoma. The test is classed as functional, cell-based. The method in brief:
as §1

In test [2] the test system is KB. The test is described as follows: In vitro cytotoxic activity against human KB cell line of epidermoid carcinoma. The test is classed as functional, cell-based. In a few lines:
as §1

The next test addresses Tubulin (Bos taurus, UniProt Q6B856+Q862L2+Q862F3). The test is described as follows: Inhibitory concentration required against MAP-rich tubulin polymerization. The test is classed as functional.
Test [3] concerns the target Tubulin alpha chain (Sus scrofa) (UniProt P02550). Nature of the test: Ability to inhibit 3[H]Colchicine binding to colchicine-binding domain of tubulin; Strong inhibition.
For test [4] the target is unchanged. Nature of the test: Ability to inhibit 3[H]Colchicine binding to colchicine-binding domain of tubulin; Weak inhibition.
Test [5] shares this target. The test is described as follows: Ability to inhibit 3[H]Colchicine binding to colchicine-binding domain of tubulin; effective inhibition.

This is an account of results in ChEMBL document CHEMBL1137079, “Synthesis and structure-activity relationships of 3-aminobenzophenones as antimitotic agents” (J Med Chem, 2004).

The term IC50 denotes the concentration needed to halve the response being measured.

Sequence of Tubulin alpha chain (Sus scrofa) (P02550 whole entry, looked up, the tested form may be a part): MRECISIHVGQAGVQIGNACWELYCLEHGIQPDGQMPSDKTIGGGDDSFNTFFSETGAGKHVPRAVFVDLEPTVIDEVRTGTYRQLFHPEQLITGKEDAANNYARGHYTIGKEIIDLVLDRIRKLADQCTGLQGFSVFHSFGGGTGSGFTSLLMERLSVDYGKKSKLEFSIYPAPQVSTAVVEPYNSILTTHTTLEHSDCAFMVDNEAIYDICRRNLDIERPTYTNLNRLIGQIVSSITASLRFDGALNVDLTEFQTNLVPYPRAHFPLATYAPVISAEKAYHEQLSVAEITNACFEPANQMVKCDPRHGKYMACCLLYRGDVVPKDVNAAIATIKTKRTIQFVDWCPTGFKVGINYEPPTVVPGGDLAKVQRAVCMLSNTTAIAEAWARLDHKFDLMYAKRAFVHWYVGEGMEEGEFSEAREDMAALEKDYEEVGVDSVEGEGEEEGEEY

As for `COc1ccc(C(=O)c2cc(OC)c(OC)c(OC)c2)c(N)c1`, the IC50 was 24 nM with KB [1]; 26 nM with TSGH; 42 nM in the test with HT-29; 32 nM with KB [2]; 0.4 µM on Tubulin. Also, in test [3], the inhibition entry is “Strong inhibition”.
With `COc1ccc(Cc2cc(OC)c(OC)c(OC)c2)cc1N`, the IC50 in the test on KB [1] was above 10000 nM; in the test with TSGH it was above 10000 nM; in the test on HT-29 it was above 10000 nM; in the test on KB [2] it was above 10000 nM; against Tubulin, above 50 µM.
With `CCCOc1ccc(C(=O)c2cc(OC)c(OC)c(OC)c2)cc1N`, the IC50 with KB [1] is 8600 nM; in the test on TSGH, 4800 nM; in the test on HT-29 it was 9000 nM; with KB [2] it was 3800 nM; against Tubulin, 42 µM.
`COc1ccc(N)c(C(=O)c2cc(OC)c(OC)c(OC)c2)c1`: the IC50 in the test with KB [1] was found to be 352 nM; in the test on TSGH, 100 nM; with HT-29 it was 148 nM; in the test with KB [2] it was 127 nM; against Tubulin it was 1 µM.
With `COc1ccc(N)cc1C(=O)c1cc(OC)c(OC)c(OC)c1`, the IC50 was 324 nM in the test on KB [1]; 497 nM in the test on TSGH; 400 nM in the test with HT-29; 306 nM in the test with KB [2]; 2.9 µM against Tubulin. Also, in test [4], the inhibition result is “Weak inhibition”.
With `COc1ccc(/C=C\c2cc(OC)c(OC)c(OC)c2)cc1O` [COMBRETASTATIN A4], the IC50 was 2.4 nM in the test with KB [1], 45 nM with TSGH, 260 nM in the test with HT-29 and 2.1 nM in the test with KB [2].
Regarding `COc1cc(C(=O)c2ccc(Cl)c(N)c2)cc(OC)c1OC`, the IC50 in the test with KB [1] stood at 3800 nM; in the test with TSGH it was 4000 nM; with HT-29, 4000 nM; in the test on KB [2], 800 nM; against Tubulin, 11 µM.
Turning to `COc1cc(C(=O)c2cc(N)cc(Cl)c2)cc(OC)c1OC`, the IC50 in the test with KB [1] is 2900 nM; with TSGH it was 1500 nM; in the test on HT-29, 1900 nM; in the test with KB [2] it was 1400 nM; on Tubulin it was 17 µM.
For `COc1ccc(/C=C\c2cc(OC)c(OC)c(OC)c2)cc1N`, the IC50 amounted to 7.5 nM with KB [1], 7.7 nM in the test with TSGH, 7.9 nM in the test with HT-29 and 8.2 nM in the test on KB [2].
For the molecule `CCOc1ccc(C(=O)c2cc(OC)c(OC)c(OC)c2)cc1N`, the IC50 in the test with KB [1] turned out to be 40 nM; in the test on TSGH it was 42 nM; with HT-29, 45 nM; in the test on KB [2], 59 nM; against Tubulin it was 0.7 µM.
With `COc1cc(C(=O)c2cc(N)ccc2Cl)cc(OC)c1OC`, in test [5], the inhibition result is on record as “effective inhibition”. The IC50 was found to be 125 nM in the test on KB [1]; 157 nM with TSGH; 163 nM in the test with HT-29; 180 nM in the test with KB [2]; 0.6 µM at Tubulin.
Turning to `COc1cc(N)cc(C(=O)c2cc(OC)c(OC)c(OC)c2)c1`, the IC50 stood at 307 nM in the test with KB [1]; 157 nM in the test with TSGH; 163 nM in the test on HT-29; 590 nM in the test on KB [2]; 2.6 µM on Tubulin.
The corresponding values for `COc1ccc(C(=O)c2cc(OC)c(OC)c(OC)c2)cc1O` [PHENSTATIN] are 30 nM, 170 nM, 560 nM, 30 nM and 0.4 µM.
Taken in the same sequence, the figures for `COc1cc(C(=O)c2cc(Cl)ccc2N)cc(OC)c1OC` were 162 nM, 185 nM, 218 nM, 195 nM and 0.1 µM.
The corresponding values for `COc1cc(C(=O)c2ccc(OC(C)C)c(N)c2)cc(OC)c1OC` are 800 nM, 900 nM, 1300 nM, 900 nM and 6.4 µM.
Take `COc1ccc(C(=O)c2cc(OC)c(OC)c(OC)c2)cc1N`: the IC50 came to 31 nM in the test with KB [1]; 33 nM in the test with TSGH; 33 nM with HT-29; 32 nM with KB [2]; 0.3 µM at Tubulin. The inhibition result in test [3] was “Strong inhibition”.
In the case of `COc1cc(C(=O)c2ccc(Cl)cc2N)cc(OC)c1OC`, the IC50 was 800 nM with KB [1]; 800 nM with TSGH; 1000 nM in the test on HT-29; 710 nM in the test on KB [2]; 2.7 µM against Tubulin.
